This excerpt belongs to a sample that is enriched for hits.
T cruzi inh = inhibitors of intracellular T. cruzi growth, primary screen, luminescence, NIH3T3 host cells. T. cruzi beta-gal in NIH3T3, 90 h. inhibition, % (no concentration beside the values). 300,000 compounds, 1.4% hits;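 active = mean inhibition across valid replicates above about 55%, limit read from the data; inconclusive = mean below that limit but half or more replicates reach it; inactive = mean below it, under half of replicates reach it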;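 also: signal also drops with host cell toxicity which is not excluded here; 0% = plate median of DMSO wells and 100% = zero luminescence signal; higher percent means less beta-gal luminescence so fewer parasites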
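Read-out: Parasite load inhibition, % | Test system: Mouse NIH/3T3 fibroblasts infected with β-gal-expressing T. cruzi Tulahuen C4 | Amount: 5,000 cells/well | Medium: DMEM, 2% fetal bovine serum | Signal: GalScreen β-gal luminescence, detergent lysis, 60 min | Timing: 3 h attach, ≥90 h co-culture | Also added: Tulahuen C4 trypomastigotes, 5000/well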
XBP1 UPR activ = activators of adaptive XBP1 UPR arm, primary screen, cell-based, CHO-XBP1 luciferase reporter, luminescence, uHTS. 330,000 compounds, 0.33% hits. IRE1-XBP1 UPR activation; percent of tunicamycin response, DMSO as zero. activation, % at 20 µM. AID 463104, 2010;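 active = versus positive control, 20 µM dose yields 30% or more activation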;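 also: 100% = tunicamycin at 10 µg/mL and 0% = DMSO only wells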
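Material: CHO-XBP1 cells stably carrying IRE1-XBP1-driven luciferase reporter / Amount: 1000 cells per well / Compound: 20 µM, 1% DMSO / Times: 6 h treatment, 37 °C / Detection: luciferase luminescence / Measure: % activation of reporter signal versus tunicamycin and DMSO controls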
Lmaj promast = Leishmania major promastigote growth inhibition, primary screen | Leishmania major promastigotes, resazurin fluorescence viability | inhibition, % at 10 µM | 200,000 compounds, 9% hits | AID 1063, 2008; in the data active = inhibition above about 50%;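 also: promastigotes grown with compound for 44 hours at 28 °C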
CHOP inh = inhibitors of CHOP promoter induction, primary screen, cell-based, unfolded protein response, luciferase reporter. CHO-K1 CHOP-promoter luciferase, tunicamycin-induced, 15-18 h. 220,000 compounds, 3.8% hits. AID 2732, 2010. inhibition, % at 10 µM;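 active = compounds that reduced the stress-induced luciferase reporter signal by more than about 70% of percent inhibition, limit read from the data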;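 also: 0% = tunicamycin plus vehicle and 100% = wells without tunicamycin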
Dynein transport = inhibitors of GR-EGFP nuclear translocation, primary screen, dynein cargo transport inhibitor project, imaging, high-content, 3617.4 mouse cells; test concentration mostly 20 µM; stimulated with dexamethasone, 1 µM; stronger effect = lower value; z-score, hits read low; 220,000 compounds, 0.47% hits; AID 1381, 2008;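 active = plate z-score of nuclear minus cytoplasmic receptor signal below a set negative limit, without overly bright fluorescence or cell loss, cut at about -3.5 in these data, passing the limit was not always enough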;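 also: z-score of nuclear minus cytoplasmic ring GR-EGFP intensity difference per well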
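Buffer or medium: tet-free medium with charcoal-stripped serum / Also added: dexamethasone agonist, 1.0 µM final, for 30 min / Timing: induction 48 h, compound 1 h, agonist 30 min / Measured by: high-content fluorescence imaging after fixation / Read-out: nuclear-to-cytoplasmic GR-EGFP distribution per well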
CHOP UPR activ = activators of apoptotic CHOP UPR arm, primary screen, cell-based, CHO-CHOP luciferase reporter, luminescence, uHTS; UPR activation; percent of tunicamycin response over DMSO baseline; activation, % at 10 µM; 330,000 compounds, 0.34% hits;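 active = at 10 µM dose, activation of 40% or more, normalized to positive control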;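 also: 100% = tunicamycin at 10 µg/mL and 0% = DMSO alone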
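Assay system: CHO cells with stable CHOP pathway luciferase reporter; Buffer or medium: F12 plus 10% serum; Times: 16-18 h cell attachment, then 6 h compound exposure, 37 °C; Signal: luciferase luminescence; Read-out basis: percent activation relative to tunicamycin control; Control set: tunicamycin high control, DMSO low control.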
Active calls of the source: *; ? = inconclusive; / = no result shown.

SMILES | T cruzi inh | XBP1 UPR activ | Lmaj promast | CHOP inh | Dynein transport | CHOP UPR activ
COc1ccc2nc(NC(=O)CCn3cccc3)sc2c1 | -17.2 | -2.1 | 55.9* | 34.6 | 0.189 | -1.2
CCC1CSC(Nc2ccc(C(=O)/C=C/c3cccc(C)c3)cc2)=N1 (stereo not drawn) | 60.0* | 4.0 | 13.8 | 34.7 | 0.567 | 5.4
O=C(N/N=C/c1cc([N+](=O)[O-])ccc1Cl)c1cc(-c2ccccc2)nc2ccccc12 | -6.0 | -2.6 | / | 9.4 | 1.19 | -0.9
CC(NC(=S)NCCCN1CCOCC1)C12CC3CC(CC(C3)C1)C2 (stereo not drawn) | / | -3.5 | 86.2* | 7.3 | 0.46 | 0.3
CCOc1ccc(C2=Nc3ccc(Br)cc3C(c3ccc(N4CCOCC4)cc3)=NN2)cc1 | 21.0 | 11.7 | 21.5 | -9.5 | -0.062 | 6.5
Cc1ccc(NCC(=O)N/N=C/c2ccc(-c3cccc(C(F)(F)F)c3)o2)cc1 | -5.8 | -4.4 | 9.2 | 81.3* | 0.336 | 0.2
O=C(NC(=S)NNC(=O)c1cc2ccccc2cc1O)c1ccco1 | 1.5 | 2.3 | 76.3* | 23.8 | -0.61 | 1.6
O=S(=O)(NCC(c1cccnc1)N1CCN(c2ccc(F)cc2)CC1)c1ccc(F)cc1 (stereo not drawn) | 40.5 | 0.2 | 91.2* | 93.8* | 0.124 | 1.1
CCCc1cc(=O)oc2cc(C)cc(OCC(=O)Nc3cccnc3)c12 | 15.2 | -3.0 | / | / | / | -2.3
COc1ccc(C(=O)C2CCCN(Cc3cccn3-c3ccc(Cl)cn3)C2)c(OC)c1 (stereo not drawn) | 79.0* | -1.8 | 95.3* | 21.1 | -1.03 | -2.1
Cc1ccc2[nH]c(C)c(/C=N/Nc3nc4ccccc4s3)c2c1 | 61.2* | -0.3 | 3.1 | 78.0* | 0.617 | -2.2
O=C(O)CN1C(=O)C(=O)N(Cc2ccc(C(F)(F)F)cc2)C1=O | -7.2 | / | / | / | / | /
O=C1C2C3C=CC(C4CC34)C2C(=O)N1/N=C/c1ccc(-c2ccc([N+](=O)[O-])cc2)o1 (stereo not drawn) | 22.5 | -3.6 | 2.7 | 0.1 | 0.59 | 1.3
COc1ccc(O)c(C=Nc2cc(NC(C)=O)c(Cl)cc2Cl)c1 | 0.8 | / | 64.3* | 24.7 | -0.0699 | /
O=C(CNC(=O)C1CCCCC1)OCC(=O)c1cccc(Cl)c1 | / | -0.3 | / | / | / | -0.5
CO/N=C(\Cn1ncc(NC2CCCCC2)c(Br)c1=O)c1ccc(Cl)cc1 | / | -4.3 | 5.7 | 84.1* | 0.601 | 3.1
Cc1ccc(-c2csc3ncnc(SCC(=O)Nc4nnc(C)s4)c23)cc1 | -5.1 | -2.9 | -7.2 | 74.2* | -0.167 | 0.2
O=C(Cc1ccc(F)cc1)Nc1ccc(S(=O)(=O)N2CCCCC2)cc1 | 8.7 | -2.8 | 1.7 | 19.1 | -0.183 | 0.2
O=C(COc1ccc(S(=O)(=O)N2CCOCC2)cc1)N1CCOCC1 | / | -2.0 | / | / | / | -0.3
Cc1cc(=O)oc2c(C(=O)/C=C\c3cccs3)c(O)ccc12 | -13.6 | 1.0 | 34.1 | 18.0 | -2.34 | 1.4
Cc1cc(C)cc(C(=O)Nc2ccc(N3CCN(C(=O)c4ccco4)CC3)cc2)c1 | 2.8 | -4.0 | / | / | / | 3.1
Cc1ccc(NC(=S)N(CCC(C)C)C(C)c2ccncc2)c(Cl)c1 (stereo not drawn) | -8.0 | 0.0 | / | 21.9 | 0.727 | 0.0
O=C1NCCOC(=O)[C@@H](Cc2ccc(F)cc2)C/C=C\C[C@@H]1CC(=O)N(CCO)Cc1ccccc1 | / | 0.5 | / | / | / | 1.2
COc1ccc(C(C#N)Nc2ccccc2)cc1 (stereo not drawn) | 3.2 | -2.0 | -0.7 | 9.1 | -1.78 | -0.7
CCCN(C(=O)c1cn(-c2ccccc2)nc1-c1ccc(OC)cc1)C1CCS(=O)(=O)C1 (stereo not drawn) | -3.6 | 4.3 | / | / | / | 0.2
CCCCOc1ccc(-c2nnn(CC(=O)NCCc3c[nH]c4ccccc34)n2)cc1 | 46.2 | -1.1 | 39.8 | 79.1* | 0.306 | -2.4
Cc1noc(C)c1NC(=O)Nc1cccc2c1O[C@H](CN(C)C(=O)NC(C)C)[C@@H](C)CN([C@H](C)CO)C2=O | / | -2.1 | / | / | / | -0.1
O=[N+]([O-])c1cccc(-c2nc(-c3cccs3)c(-c3cccs3)[nH]2)c1 | 35.9 | 3.2 | 15.8 | 46.4 | -0.241 | 3.4
C[C@H]1CN=C(Nc2ccccc2)N1CC1CCCCCC1 | -4.6 | 1.2 | / | / | / | 0.3

Screens: PubChem, several laboratories
